Measured values published in ChEMBL document CHEMBL4257470, “Rational design and characterization of a DNA/HDAC dual-targeting inhibitor containing nitrogen mustard and 2-aminobenzamide moieties” (Medchemcomm, 2018).
Active and inactive are the calls of the source. No cut-off for these calls is given here.

How the values were obtained:
[1] = Induction of DNA damage in human A375 cells assessed as phosphorylation of H2AX at Ser139 residues at 8 uM after 48 hrs relative to control; assay type: functional
How it was run: (§1)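 A375 cells seeded 7000 per well, treated next day for 48 h. Whole-cell γH2AX (Ser139) immunoassay read by absorbance, normalised to cell number and expressed as percent of untreated control; mean ± SD, n = 3; t-test.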

[2] = Induction of DNA damage in human A375 cells assessed as phosphorylation of H2AX at Ser139 residues at 16 uM after 48 hrs relative to control; assay type: functional; how it was run: as §1
SMMC-7721 = assay: Antiproliferative activity against human SMMC7721 cells after 72 hrs CCK8 assay; assay type: functional, cell-based; conditions: SMMC-7721, 72 h
How it was run: (§2)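 Cells grown in RPMI1640 with 10% FBS, 1% penicillin/streptomycin, 37 °C, 5% CO2; log-phase cells seeded 3000–4000 per well, dosed after 12 h with a concentration series or solvent control for 72 h. CCK-8 added for 1 h, absorbance at 450 nm; IC50 from percent growth versus untreated control; mean of three experiments.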

NCI-H1299 = assay: Antiproliferative activity against human H1299 cells after 72 hrs CCK8 assay; assay type: functional, cell-based; conditions: NCI-H1299, 72 h
NCI-H460 = assay: Antiproliferative activity against human H460 cells after 72 hrs CCK8 assay; assay type: functional, cell-based; conditions: NCI-H460, 72 h; how it was run: as §2
A-375 [3] = assay: Induction of apoptosis in human A375 cells assessed as early apoptotic cells at 2 uM after 72 hrs by Alexa Fluor 488 Annexin/propidium iodide staining-based flow cytometric analysis (reference value: 2.07%); assay type: functional
A-375 [4] = assay: Induction of apoptosis in human A375 cells assessed as late apoptotic cells at 2 uM after 72 hrs by Alexa Fluor 488 Annexin/propidium iodide staining-based flow cytometric analysis (reference value: 10.22%); assay type: functional
A-375 [5] = assay: Induction of apoptosis in human A375 cells assessed as necrotic cells at 2 uM after 72 hrs by Alexa Fluor 488 Annexin/propidium iodide staining-based flow cytometric analysis (reference value: 1.64%); assay type: functional
A-375 [6] = assay: Induction of apoptosis in human A375 cells assessed as viable cells at 2 uM after 72 hrs by Alexa Fluor 488 Annexin/propidium iodide staining-based flow cytometric analysis (reference value: 86.07%); assay type: functional; conditions: A-375, 72 h, read-out: Activity
A-375 [7] = assay: Induction of apoptosis in human A375 cells assessed as early apoptotic cells at 8 uM after 72 hrs by Alexa Fluor 488 Annexin/propidium iodide staining-based flow cytometric analysis (reference value: 2.07%); assay type: functional
A-375 [8] = assay: Induction of apoptosis in human A375 cells assessed as late apoptotic cells at 8 uM after 72 hrs by Alexa Fluor 488 Annexin/propidium iodide staining-based flow cytometric analysis (reference value: 10.22%); assay type: functional
A-375 [9] = assay: Induction of apoptosis in human A375 cells assessed as necrotic cells at 8 uM after 72 hrs by Alexa Fluor 488 Annexin/propidium iodide staining-based flow cytometric analysis (reference value: 1.64%); assay type: functional
A-375 [10] = assay: Induction of apoptosis in human A375 cells assessed as viable cells at 8 uM after 72 hrs by Alexa Fluor 488 Annexin/propidium iodide staining-based flow cytometric analysis (reference value: 86.07%); assay type: functional; conditions: A-375, 72 h, read-out: Activity
A-375 [11] = assay: Induction of apoptosis in human A375 cells assessed as early apoptotic cells at 16 uM after 72 hrs by Alexa Fluor 488 Annexin/propidium iodide staining-based flow cytometric analysis (reference value: 2.07%); assay type: functional
A-375 [12] = assay: Induction of apoptosis in human A375 cells assessed as late apoptotic cells at 16 uM after 72 hrs by Alexa Fluor 488 Annexin/propidium iodide staining-based flow cytometric analysis (reference value: 10.22%); assay type: functional
A-375 [13] = assay: Induction of apoptosis in human A375 cells assessed as necrotic cells at 16 uM after 72 hrs by Alexa Fluor 488 Annexin/propidium iodide staining-based flow cytometric analysis (reference value: 1.64%); assay type: functional
A-375 [14] = assay: Induction of apoptosis in human A375 cells assessed as viable cells at 16 uM after 72 hrs by Alexa Fluor 488 Annexin/propidium iodide staining-based flow cytometric analysis (reference value: 86.07%); assay type: functional; conditions: A-375, 72 h, read-out: Activity
A-375 [15] = assay: Cell cycle arrest in human A375 cells assessed as accumulation at G2/M phase at 8 uM after 72 hrs by propidium iodide/RNase staining based flow cytometric analysis relative to control; assay type: functional
How it was run: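 A375 cells (1.6 × 10^5 per well) plated 12 h, then treated with compound or DMSO for 72 h. Cells fixed overnight in 70% ethanol in phosphate buffer at –20 °C, stained 30 min at room temperature with RNase:PI (1:9). DNA content read by flow cytometry.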

[16] = molecular target: Histone deacetylase (Homo sapiens) (UniProt Q13547+O15379+Q9UBN7+Q92769+Q9UQL6+Q8WUI4+Q9BY41+Q96DB2+P56524+Q9UKV0+Q969S8); assay: Inhibition of HDAC in human HeLa cell nuclear extracts at 0.1 to 10000 uM using FLUOR DE LYS-Green as substrate after 1 hr by fluorescence assay; assay type: protein assay
How it was run: (§3)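 Enzyme preincubated with a concentration series of inhibitor; Fluor de Lys-Green substrate equilibrated at 37 °C for 5 min, then added to start the reaction. Incubated 1 h at 37 °C, stopped with developer for 10 min at 25 °C, fluorescence read at ex 360/em 460 nm. Activity taken as percent of control; IC50 by regression of dose–inhibition data.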

Histone deacetylase 1 = Histone deacetylase 1 (Homo sapiens, UniProt Q13547); assay: Inhibition of recombinant human HDAC1 using FLUOR DE LYS SIRT1 deacetylase substrate after 1 hr by fluorescence assay
How it was run: (§4)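 Each isoform kit run with the enzyme preincubated with a concentration series of inhibitor, and substrate added after 5 min equilibration at 37 °C. Reaction ran 1 h at 37 °C, was stopped with developer for 10 min at 25 °C, and fluorescence was read at ex 360/em 460 nm. Activity taken as percent of control; IC50 by regression of dose–inhibition data.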

Histone deacetylase 2 = Histone deacetylase 2 (Homo sapiens, UniProt Q92769); assay: Inhibition of recombinant human HDAC2 using FLUOR DE LYS-Green as substrate after 1 hr by fluorescence assay; how it was run: as §3
[17] = molecular target: Histone deacetylase 3/NCoR1 (Homo sapiens, UniProt O15379); assay: Inhibition of recombinant human HDAC3/NCOR1 using FLUOR DE LYS SIRT1 deacetylase substrate after 1 hr by fluorescence assay; assay type: protein-complex assay; how it was run: as §4
Histone deacetylase 8 = molecular target: T1, Histone deacetylase 8 (Homo sapiens, UniProt Q9BY41); assay: Inhibition of recombinant human HDAC8 using FLUOR DE LYS as substrate after 1 hr by fluorescence assay; how it was run: as §4
T1 sequence (Q9BY41 whole entry): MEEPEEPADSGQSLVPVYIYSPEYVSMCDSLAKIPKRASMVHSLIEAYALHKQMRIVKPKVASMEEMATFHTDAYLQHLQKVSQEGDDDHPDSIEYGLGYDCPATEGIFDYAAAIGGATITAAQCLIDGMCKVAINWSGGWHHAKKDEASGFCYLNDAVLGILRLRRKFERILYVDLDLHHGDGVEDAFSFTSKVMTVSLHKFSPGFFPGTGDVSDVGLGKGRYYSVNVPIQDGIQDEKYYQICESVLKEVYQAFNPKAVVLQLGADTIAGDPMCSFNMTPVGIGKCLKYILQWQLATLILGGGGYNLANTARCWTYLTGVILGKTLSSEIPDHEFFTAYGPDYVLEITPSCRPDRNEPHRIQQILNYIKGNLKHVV

[18] = molecular target: T2, Protein deacetylase HDAC6 (Homo sapiens, UniProt Q9UBN7); assay: Inhibition of recombinant human HDAC6 using FLUOR DE LYS SIRT1, deacetylase as substrate after 1 hr by fluorescence assay; how it was run: as §4
T2 sequence (Q9UBN7 whole entry): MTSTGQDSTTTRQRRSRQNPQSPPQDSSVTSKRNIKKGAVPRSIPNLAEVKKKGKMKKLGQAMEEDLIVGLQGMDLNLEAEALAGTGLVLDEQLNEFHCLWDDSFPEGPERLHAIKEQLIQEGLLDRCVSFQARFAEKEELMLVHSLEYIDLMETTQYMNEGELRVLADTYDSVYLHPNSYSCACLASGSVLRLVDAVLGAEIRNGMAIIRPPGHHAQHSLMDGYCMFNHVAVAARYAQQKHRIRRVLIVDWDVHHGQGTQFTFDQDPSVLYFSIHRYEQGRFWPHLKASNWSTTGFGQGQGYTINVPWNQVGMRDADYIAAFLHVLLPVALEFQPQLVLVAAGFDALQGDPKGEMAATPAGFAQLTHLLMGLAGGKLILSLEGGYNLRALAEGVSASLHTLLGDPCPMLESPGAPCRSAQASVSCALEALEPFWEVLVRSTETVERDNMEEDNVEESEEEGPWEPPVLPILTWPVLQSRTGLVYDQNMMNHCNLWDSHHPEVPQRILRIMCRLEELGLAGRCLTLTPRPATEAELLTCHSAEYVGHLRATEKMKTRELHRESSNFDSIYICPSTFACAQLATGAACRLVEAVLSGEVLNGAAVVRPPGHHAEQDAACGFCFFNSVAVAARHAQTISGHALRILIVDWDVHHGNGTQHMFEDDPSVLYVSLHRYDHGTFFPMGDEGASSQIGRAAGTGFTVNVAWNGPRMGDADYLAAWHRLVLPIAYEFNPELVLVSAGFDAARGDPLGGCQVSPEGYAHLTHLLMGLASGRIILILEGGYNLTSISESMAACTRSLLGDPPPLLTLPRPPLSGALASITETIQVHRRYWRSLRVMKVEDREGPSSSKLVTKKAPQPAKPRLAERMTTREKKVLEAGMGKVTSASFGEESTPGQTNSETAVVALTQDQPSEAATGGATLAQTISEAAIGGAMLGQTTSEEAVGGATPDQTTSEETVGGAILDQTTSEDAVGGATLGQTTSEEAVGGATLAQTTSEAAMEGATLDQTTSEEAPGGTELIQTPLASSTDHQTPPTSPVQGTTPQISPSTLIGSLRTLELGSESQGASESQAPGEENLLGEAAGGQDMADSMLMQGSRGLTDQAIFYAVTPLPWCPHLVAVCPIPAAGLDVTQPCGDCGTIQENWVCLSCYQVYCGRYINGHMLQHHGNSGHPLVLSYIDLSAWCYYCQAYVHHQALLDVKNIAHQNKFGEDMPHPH

A549 = assay: Antiproliferative activity against human A549 cells after 72 hrs CCK8 assay; assay type: functional, cell-based; conditions: A549, 72 h
A-375 [19] = assay: Antiproliferative activity against human A375 cells after 72 hrs CCK8 assay; assay type: functional, cell-based; conditions: A-375, 72 h
HepG2 = assay: Antiproliferative activity against human HepG2 cells after 72 hrs CCK8 assay; assay type: functional, cell-based; conditions: HepG2, 72 h
A-375 [20] = assay: Anticlonogenic activity against human A375 cells after 7 days by crystal violet staining based assay; assay type: functional, cell-based
How it was run: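 A375 cells seeded at 3000 per well, treated after 24 h with compound or DMSO; after 7 days colonies fixed in 3.7% formaldehyde and stained with 0.1% crystal violet.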

A-375 [21] = assay: Induction of apoptosis in human A375 cells after 72 hrs by Alexa Fluor 488 Annexin/propidium iodide staining-based flow cytometric analysis; assay type: functional, cell-based

Histone deacetylase 2, sequence (Q92769 whole entry): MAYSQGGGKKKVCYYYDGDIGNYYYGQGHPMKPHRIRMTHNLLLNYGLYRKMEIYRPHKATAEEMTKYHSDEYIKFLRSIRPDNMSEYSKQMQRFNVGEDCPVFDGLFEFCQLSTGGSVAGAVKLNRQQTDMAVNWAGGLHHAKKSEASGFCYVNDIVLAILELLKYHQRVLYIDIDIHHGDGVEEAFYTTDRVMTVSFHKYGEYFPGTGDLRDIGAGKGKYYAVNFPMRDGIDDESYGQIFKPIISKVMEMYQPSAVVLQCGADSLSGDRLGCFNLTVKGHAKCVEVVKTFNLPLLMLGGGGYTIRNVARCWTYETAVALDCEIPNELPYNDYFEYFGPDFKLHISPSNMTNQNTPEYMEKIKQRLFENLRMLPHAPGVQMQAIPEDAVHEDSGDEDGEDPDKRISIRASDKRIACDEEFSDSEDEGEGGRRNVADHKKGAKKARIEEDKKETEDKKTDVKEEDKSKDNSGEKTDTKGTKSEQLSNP
Histone deacetylase 3/NCoR1, sequence (O15379 whole entry): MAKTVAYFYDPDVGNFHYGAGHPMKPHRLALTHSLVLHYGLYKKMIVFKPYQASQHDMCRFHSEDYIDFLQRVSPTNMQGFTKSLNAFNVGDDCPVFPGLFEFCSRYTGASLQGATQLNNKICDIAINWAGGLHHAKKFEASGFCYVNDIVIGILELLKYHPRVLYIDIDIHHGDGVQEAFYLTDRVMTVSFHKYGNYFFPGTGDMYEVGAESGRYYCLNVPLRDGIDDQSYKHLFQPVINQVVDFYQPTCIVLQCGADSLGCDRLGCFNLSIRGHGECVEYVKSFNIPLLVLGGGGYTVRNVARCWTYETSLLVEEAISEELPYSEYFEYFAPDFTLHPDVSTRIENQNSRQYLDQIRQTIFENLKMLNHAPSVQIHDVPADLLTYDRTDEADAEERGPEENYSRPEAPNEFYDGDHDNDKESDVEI
Histone deacetylase 3/NCoR1, sequence (O75376 whole entry, further chain): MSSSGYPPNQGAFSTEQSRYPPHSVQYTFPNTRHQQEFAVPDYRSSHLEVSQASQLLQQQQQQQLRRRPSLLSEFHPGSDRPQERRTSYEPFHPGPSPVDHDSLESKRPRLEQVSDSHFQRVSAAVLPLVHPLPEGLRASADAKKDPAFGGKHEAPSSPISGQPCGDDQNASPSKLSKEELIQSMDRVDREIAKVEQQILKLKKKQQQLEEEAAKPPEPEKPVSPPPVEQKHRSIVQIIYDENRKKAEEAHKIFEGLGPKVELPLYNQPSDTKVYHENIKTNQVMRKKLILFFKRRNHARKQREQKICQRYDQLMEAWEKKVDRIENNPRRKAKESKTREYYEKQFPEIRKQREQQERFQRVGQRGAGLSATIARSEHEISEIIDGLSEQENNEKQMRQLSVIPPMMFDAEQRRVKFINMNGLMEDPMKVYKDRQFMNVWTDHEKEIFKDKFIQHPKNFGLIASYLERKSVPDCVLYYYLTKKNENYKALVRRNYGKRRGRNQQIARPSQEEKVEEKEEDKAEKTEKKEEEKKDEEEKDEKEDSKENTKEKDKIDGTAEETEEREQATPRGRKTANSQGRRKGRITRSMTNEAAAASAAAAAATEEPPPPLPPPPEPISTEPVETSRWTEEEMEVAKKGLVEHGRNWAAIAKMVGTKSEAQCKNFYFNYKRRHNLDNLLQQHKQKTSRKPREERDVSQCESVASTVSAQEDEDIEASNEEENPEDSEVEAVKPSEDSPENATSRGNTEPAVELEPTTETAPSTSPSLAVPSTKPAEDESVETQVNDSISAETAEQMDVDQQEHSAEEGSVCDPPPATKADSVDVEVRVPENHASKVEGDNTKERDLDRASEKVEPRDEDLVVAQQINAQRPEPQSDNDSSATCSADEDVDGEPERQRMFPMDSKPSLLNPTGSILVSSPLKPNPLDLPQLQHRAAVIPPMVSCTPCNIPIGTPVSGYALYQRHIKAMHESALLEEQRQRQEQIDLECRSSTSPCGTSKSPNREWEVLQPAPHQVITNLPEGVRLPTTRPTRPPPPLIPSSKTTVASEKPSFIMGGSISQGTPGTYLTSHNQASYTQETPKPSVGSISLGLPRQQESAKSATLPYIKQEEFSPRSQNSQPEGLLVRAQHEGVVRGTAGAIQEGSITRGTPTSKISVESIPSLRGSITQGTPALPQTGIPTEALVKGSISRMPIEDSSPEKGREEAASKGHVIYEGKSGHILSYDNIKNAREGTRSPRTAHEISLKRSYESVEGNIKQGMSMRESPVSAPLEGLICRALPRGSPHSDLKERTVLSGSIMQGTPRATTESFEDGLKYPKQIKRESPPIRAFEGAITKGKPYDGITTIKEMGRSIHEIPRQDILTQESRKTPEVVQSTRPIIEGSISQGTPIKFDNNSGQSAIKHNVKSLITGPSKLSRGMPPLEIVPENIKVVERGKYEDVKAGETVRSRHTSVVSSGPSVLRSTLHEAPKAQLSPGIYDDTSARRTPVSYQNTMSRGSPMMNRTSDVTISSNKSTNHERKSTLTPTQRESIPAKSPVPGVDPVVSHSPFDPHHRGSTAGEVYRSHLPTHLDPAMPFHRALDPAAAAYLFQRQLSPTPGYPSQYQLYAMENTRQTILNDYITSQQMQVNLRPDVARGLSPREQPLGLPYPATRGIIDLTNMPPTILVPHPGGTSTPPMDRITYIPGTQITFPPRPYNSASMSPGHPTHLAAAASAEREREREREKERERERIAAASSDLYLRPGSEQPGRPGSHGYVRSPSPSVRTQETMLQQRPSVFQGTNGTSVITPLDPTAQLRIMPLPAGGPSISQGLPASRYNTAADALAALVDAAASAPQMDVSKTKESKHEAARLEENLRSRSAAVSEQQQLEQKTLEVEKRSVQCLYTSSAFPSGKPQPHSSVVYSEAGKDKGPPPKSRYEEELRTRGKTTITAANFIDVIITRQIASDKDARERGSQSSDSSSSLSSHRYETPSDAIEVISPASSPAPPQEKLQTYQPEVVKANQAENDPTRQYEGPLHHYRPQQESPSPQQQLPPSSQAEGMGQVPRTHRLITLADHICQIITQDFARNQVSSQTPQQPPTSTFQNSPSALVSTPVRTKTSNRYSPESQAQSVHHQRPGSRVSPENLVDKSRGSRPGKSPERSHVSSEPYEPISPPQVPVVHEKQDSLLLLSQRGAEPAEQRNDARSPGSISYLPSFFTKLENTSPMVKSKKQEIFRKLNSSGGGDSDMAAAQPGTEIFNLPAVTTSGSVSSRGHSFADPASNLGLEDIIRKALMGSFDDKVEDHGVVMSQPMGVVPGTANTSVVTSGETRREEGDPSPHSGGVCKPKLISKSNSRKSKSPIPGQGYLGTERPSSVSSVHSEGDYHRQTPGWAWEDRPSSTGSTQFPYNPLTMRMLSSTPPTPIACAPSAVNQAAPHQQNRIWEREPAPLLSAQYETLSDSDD
Histone deacetylase 1, sequence (Q13547 whole entry, canonical isoform): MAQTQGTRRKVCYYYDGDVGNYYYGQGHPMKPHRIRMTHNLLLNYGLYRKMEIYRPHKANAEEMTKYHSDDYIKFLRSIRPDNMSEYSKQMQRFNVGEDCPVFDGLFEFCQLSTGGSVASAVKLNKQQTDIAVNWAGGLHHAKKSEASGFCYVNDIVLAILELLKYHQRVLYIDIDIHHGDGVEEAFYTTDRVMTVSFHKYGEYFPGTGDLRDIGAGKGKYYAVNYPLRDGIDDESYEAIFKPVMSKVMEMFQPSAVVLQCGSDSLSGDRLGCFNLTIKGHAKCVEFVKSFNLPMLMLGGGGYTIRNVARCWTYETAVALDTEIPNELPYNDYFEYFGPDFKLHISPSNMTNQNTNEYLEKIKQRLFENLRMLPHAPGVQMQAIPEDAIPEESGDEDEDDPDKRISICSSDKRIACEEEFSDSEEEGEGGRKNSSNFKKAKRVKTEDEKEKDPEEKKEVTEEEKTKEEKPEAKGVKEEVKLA

| Structure (SMILES) | Activity [1] | Activity [2] | IC50 (SMMC-7721) | IC50 (NCI-H1299) | IC50 (NCI-H460) | Activity (A-375 [3]) | Activity (A-375 [4]) | Activity (A-375 [5]) | viability at 2 µM (A-375 [6]) | Activity (A-375 [7]) | Activity (A-375 [8]) | Activity (A-375 [9]) | viability at 8 µM (A-375 [10]) | Activity (A-375 [11]) | Activity (A-375 [12]) | Activity (A-375 [13]) | viability at 16 µM (A-375 [14]) | Activity (A-375 [15]) | other results |
| --- | --- | --- | --- | --- | --- | --- | --- | --- | --- | --- | --- | --- | --- | --- | --- | --- | --- | --- | --- |
| O=C(O)CCCc1ccc(N(CCCl)CCCl)cc1 [CHLORAMBUCIL] | 128.9% | 128.6% | 163 µM | 116 µM | 28.9 µM | 1.62% | 6.95% | 1.36% | 90.1% | 2.11% | 8.41% | 2.34% | 87.1% | 4.21% | 18.21% | 6.44% | 71.1% | 47.6% | – |
| Nc1ccccc1NC(=O)CCCc1ccc(N(CCCl)CCCl)cc1 | 159% | 213.3% | 4 µM | 5.5 µM | 3.1 µM | 5.76% | 11.63% | 2.77% | 79.8% | 7.39% | 42.54% | 12.05% | 38% | 12.31% | 48.69% | 3.78% | 35.2% | 79.2% | inhibition [16]: Active; IC50 (Histone deacetylase 1): > 160 µM; IC50 (Histone deacetylase 2): 32.9 µM; IC50 [17]: 9.52 µM; IC50 (Histone deacetylase 8): 75.2 µM; IC50 [18]: > 160 µM; IC50 (A549): 6.2 µM; IC50 (A-375 [19]): 6.1 µM; IC50 (HepG2): 14.2 µM; Activity (A-375 [20]): Dose-dependent effect; Activity (A-375 [21]): Dose-dependent effect |
| CC(=O)Nc1ccc(C(=O)Nc2ccccc2N)cc1 [TACEDINALINE] | 104.5% | 118.8% | 16.9 µM | – | 9.7 µM | 9.54% | 11.03% | 1.04% | 78.4% | 19.04% | 9.09% | 0.71% | 70.4% | 36.31% | 26.71% | 1.01% | 36% | 10.8% | – |
